Experiments:
[1] = target: T1, Alpha-1A adrenergic receptor (Homo sapiens, UniProt P35348); experiment: Inhibition of [3H]prazosin binding to CHO-K1 whole cells expressing human cloned Alpha-1A adrenergic receptor; assay type: cell-based
T1 sequence (P35348 whole entry): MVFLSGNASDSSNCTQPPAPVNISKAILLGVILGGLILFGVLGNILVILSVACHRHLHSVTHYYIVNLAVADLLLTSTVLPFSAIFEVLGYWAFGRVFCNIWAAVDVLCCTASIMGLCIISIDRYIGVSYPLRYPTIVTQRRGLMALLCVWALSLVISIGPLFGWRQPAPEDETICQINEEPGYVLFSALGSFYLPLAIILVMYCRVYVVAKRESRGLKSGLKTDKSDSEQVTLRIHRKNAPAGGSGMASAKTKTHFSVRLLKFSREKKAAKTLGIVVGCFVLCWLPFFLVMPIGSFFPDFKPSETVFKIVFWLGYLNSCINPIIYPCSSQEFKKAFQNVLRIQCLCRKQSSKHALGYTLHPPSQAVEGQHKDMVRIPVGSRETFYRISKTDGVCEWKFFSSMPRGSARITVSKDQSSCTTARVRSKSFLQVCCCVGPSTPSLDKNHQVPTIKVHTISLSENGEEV

[2] = target: T2, Alpha-1D adrenergic receptor (Homo sapiens, UniProt P25100); experiment: Inhibition of [3H]prazosin binding to CHO-K1 whole cells expressing human cloned Alpha-1D adrenergic receptor; assay type: cell-based
T2 sequence (P25100 whole entry): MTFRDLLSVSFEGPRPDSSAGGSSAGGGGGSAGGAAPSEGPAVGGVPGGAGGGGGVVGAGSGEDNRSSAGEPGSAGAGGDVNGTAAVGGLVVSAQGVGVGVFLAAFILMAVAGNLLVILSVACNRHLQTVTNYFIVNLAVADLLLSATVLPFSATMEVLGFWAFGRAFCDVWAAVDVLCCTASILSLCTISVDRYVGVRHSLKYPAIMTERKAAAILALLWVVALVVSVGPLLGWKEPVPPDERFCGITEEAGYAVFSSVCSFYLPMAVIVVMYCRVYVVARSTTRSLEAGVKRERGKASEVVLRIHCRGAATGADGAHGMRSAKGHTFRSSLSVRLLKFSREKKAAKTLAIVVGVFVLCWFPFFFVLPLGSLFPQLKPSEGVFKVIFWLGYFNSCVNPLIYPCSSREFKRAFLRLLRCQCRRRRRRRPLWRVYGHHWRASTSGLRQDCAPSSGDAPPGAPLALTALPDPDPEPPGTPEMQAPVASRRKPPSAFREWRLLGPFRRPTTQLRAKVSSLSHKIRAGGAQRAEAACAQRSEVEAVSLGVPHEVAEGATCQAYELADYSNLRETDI

[3] = target: T3, Alpha-1B adrenergic receptor (Homo sapiens, UniProt P35368); experiment: Inhibition of [3H]prazosin binding to CHO-K1 whole cells expressing human cloned Alpha-1B adrenergic receptor; assay type: cell-based
T3 sequence (P35368 whole entry): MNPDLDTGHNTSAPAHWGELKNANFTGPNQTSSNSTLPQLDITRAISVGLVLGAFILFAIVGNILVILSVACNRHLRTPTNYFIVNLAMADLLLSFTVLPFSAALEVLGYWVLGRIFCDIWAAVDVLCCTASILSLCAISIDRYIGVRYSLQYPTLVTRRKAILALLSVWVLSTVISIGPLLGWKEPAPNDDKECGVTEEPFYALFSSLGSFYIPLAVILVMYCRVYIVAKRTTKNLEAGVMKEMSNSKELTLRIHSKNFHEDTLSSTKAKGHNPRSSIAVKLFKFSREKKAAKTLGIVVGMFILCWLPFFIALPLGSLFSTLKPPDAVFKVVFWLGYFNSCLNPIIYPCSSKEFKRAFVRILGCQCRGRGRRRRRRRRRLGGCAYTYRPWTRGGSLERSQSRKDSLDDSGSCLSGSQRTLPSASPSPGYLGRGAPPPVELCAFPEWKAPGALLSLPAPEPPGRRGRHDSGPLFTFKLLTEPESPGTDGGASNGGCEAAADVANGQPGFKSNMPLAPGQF

[4] = Half life period by iv administration in dog at a dose of 0.3 mg/kg; assay type: ADME, organism-based, Canis lupus familiaris; design: dose 0.3 mg/kg, route intravenous; conditions: in vivo
In short: (§1)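 Single dose of 0.3 mg/kg given to dogs both iv and po in a cross-over design, four dogs per compound, with the compound dosed as a salt. Terminal half-life, volume of distribution (calculated after iv dosing only), clearance and oral bioavailability were taken from these single-dose pharmacokinetic profiles.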

[5] = system: Alpha-1D/alpha-1A adrenergic receptors (rat/rabbit); experiment: Ratio of antagonistic activities against alpha-1D vs alpha-1A determined in rat aorta and rabbit bladder neck respectively
[6] = target: Alpha adrenergic receptor (1a and 1d) (Homo sapiens) (UniProt P35348+P25100); experiment: Ratio of binding affinities for human cloned alpha1D- adrenoceptor to that of human cloned alpha1A- adrenoceptor (alpha-1D/alpha-1A); assay type: protein assay
In short: (§2)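 Ratio of α1B (or α1D) to α1A binding affinity, calculated from pKi values for [3H]-prazosin displacement at cloned human subtypes expressed in CHO-K1 membranes or whole cells.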

Canis familiaris = species: Canis familiaris; experiment: In vitro relative rate of metabolism was determined in dog liver microsomes; assay type: ADME, Canis lupus familiaris
[7] = target: Adrenergic receptors; alpha-1 A & B (Homo sapiens) (UniProt P35348+P35368); experiment: Ratio of binding affinities for human cloned alpha1B- adrenoceptor to that of human cloned alpha1A- adrenoceptor (alpha-1B/alpha-1A); assay type: protein assay; in short: as §2
[8] = Volume of distribution by as 4 fold increase by iv administration in dogs; assay type: ADME, organism-based, Canis lupus familiaris; conditions: dog, in vivo; in short: as §1
[9] = Plasma clearance by iv administration in dog at a dose of 0.3 mg/kg; assay type: ADME, organism-based, Canis lupus familiaris; design: dose 0.3 mg/kg, route intravenous; in short: as §1
[10] = Oral bioavailability in dog (i.v. dosing); assay type: ADME, organism-based, Canis lupus familiaris; conditions: in vivo; in short: as §1
[11] = target: T4, Alpha-1D adrenergic receptor (Rattus norvegicus) (UniProt P23944); experiment: Antagonist inhibition noradrenaline-stimulated contractions of rat aortic strings for Alpha-1D adrenergic receptor; assay type: functional
T4 sequence (whole entry): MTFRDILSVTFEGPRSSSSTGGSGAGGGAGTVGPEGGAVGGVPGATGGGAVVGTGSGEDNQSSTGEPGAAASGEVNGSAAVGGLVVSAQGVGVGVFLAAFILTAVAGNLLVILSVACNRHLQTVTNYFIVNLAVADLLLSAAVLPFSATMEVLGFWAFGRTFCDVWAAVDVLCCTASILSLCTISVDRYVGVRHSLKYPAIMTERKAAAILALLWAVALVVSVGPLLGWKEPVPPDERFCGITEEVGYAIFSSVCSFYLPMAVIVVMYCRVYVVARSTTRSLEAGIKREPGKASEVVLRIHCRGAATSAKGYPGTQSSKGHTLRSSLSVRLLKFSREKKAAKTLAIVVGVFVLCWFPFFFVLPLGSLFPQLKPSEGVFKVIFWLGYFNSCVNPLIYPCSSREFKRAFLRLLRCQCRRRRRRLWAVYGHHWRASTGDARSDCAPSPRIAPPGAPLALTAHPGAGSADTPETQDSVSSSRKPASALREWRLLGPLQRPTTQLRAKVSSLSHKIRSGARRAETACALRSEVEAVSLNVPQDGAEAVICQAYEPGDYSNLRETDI

[12] = system: Alpha-1A adrenergic receptor (Oryctolagus cuniculus); experiment: Antagonist inhibition of noradrenaline-stimulated contractions of rabbit bladderneck (RBN) for Alpha-1A adrenergic receptor
[13] = Half life period by po administration in dog at a dose of 0.3 mg/kg; assay type: ADME, organism-based, Canis lupus familiaris; design: dose 0.3 mg/kg, route oral; conditions: in vivo; in short: as §1
[14] = Oral bioavailability in dog; assay type: ADME, organism-based, Canis lupus familiaris; conditions: in vivo; in short: as §1

SMILES	Ki [1]	Ki [2]	Ki [3]	further results
Cc1n[nH]c(=O)n(CCCN2CCN(c3ccccc3OCC(F)(F)F)CC2)c1=O	0.316 nM	7.94 nM	39.8 nM	–
C[C@]1(O)C(=O)N(CCCN2CCN(c3ccc(F)cc3OCC(F)(F)F)CC2)C(=O)N[C@H]1O	5.01 nM	126 nM	251 nM	half-life [4]: 660 min; Ratio [5]: 79; Ratio [6]: 33; Relative rate metabolism (Canis familiaris): 0; Ratio [7]: 63; Vd [8]: 4 L/kg; clearance [9]: 4.17 mL/min/kg; bioavailability [10]: 100%; pA2/pKB [11]: 6.6; pA2/pKB [12]: 8.5; half-life [13]: 600 min; bioavailability [14]: 111%
COc1c[nH]c(=O)n(CCCN2CCN(c3ccc(F)cc3OCC(F)(F)F)CC2)c1=O	–	31.6 nM	158 nM	–
CN(C)c1c[nH]c(=O)n(CCCN2CCN(c3ccc(F)cc3OCC(F)(F)F)CC2)c1=O	–	100 nM	200 nM	–
Cc1c[nH]c(=O)n(CCCN2CCN(c3ccccc3OCC(F)(F)F)CC2)c1=O	0.251 nM	12.6 nM	31.6 nM	–
Cc1c[nH]c(=O)n(CC(C)(C)CN2CCN(c3ccccc3OCC(F)(F)F)CC2)c1=O	3.98 nM	126 nM	398 nM	–
Cc1cn(CCCN2CCN(c3ccccc3OCC(F)(F)F)CC2)c(=O)[nH]c1=O	2 nM	20 nM	100 nM	–
Cc1c[nH]c(=O)n(CCCN2CCN(c3ccc(F)cc3OCC(F)(F)F)CC2)c1=O	–	63.1 nM	–	half-life [4]: 150 min; Vd [8]: 0.93 L/kg; clearance [9]: 4.33 mL/min/kg; bioavailability [10]: 100%; half-life [13]: 168 min; bioavailability [14]: 78%
O=c1[nH]c2ccccc2c(=O)n1CCCN1CCN(c2ccccc2OCC(F)(F)F)CC1	0.0631 nM	2 nM	5.01 nM	Ratio [5]: 4; Ratio [6]: 32; Ratio [7]: 79; pA2/pKB [11]: 8.4; pA2/pKB [12]: 9
Cc1cc(=O)n(CCCN2CCN(c3ccc(F)cc3OCC(F)(F)F)CC2)c(=O)[nH]1	1.58 nM	50.1 nM	158 nM	–
Cc1c[nH]c(=O)n(CCN2CCN(c3ccc(F)cc3OCC(F)(F)F)CC2)c1=O	0.501 nM	2.51 nM	15.8 nM	–
